Data on one compound can be found in ChEMBL document CHEMBL3861950, “Design, synthesis and evaluation of novel 19F magnetic resonance sensitive protein tyrosine phosphatase inhibitors” (Medchemcomm, 2016).

The term IC50 denotes the concentration that inhibits the measured activity by half.

Where only a bound is given, the exact number is not on record here.

Test [1] can be described thus: Selectivity ratio of IC50 for recombinant LYP (unknown origin) to IC50 for recombinant Mycobacterium tuberculosis PTPB.
The target of test [2] is T1, Receptor-type tyrosine-protein phosphatase C (Homo sapiens, UniProt P08575).
T1 sequence (P08575 whole entry): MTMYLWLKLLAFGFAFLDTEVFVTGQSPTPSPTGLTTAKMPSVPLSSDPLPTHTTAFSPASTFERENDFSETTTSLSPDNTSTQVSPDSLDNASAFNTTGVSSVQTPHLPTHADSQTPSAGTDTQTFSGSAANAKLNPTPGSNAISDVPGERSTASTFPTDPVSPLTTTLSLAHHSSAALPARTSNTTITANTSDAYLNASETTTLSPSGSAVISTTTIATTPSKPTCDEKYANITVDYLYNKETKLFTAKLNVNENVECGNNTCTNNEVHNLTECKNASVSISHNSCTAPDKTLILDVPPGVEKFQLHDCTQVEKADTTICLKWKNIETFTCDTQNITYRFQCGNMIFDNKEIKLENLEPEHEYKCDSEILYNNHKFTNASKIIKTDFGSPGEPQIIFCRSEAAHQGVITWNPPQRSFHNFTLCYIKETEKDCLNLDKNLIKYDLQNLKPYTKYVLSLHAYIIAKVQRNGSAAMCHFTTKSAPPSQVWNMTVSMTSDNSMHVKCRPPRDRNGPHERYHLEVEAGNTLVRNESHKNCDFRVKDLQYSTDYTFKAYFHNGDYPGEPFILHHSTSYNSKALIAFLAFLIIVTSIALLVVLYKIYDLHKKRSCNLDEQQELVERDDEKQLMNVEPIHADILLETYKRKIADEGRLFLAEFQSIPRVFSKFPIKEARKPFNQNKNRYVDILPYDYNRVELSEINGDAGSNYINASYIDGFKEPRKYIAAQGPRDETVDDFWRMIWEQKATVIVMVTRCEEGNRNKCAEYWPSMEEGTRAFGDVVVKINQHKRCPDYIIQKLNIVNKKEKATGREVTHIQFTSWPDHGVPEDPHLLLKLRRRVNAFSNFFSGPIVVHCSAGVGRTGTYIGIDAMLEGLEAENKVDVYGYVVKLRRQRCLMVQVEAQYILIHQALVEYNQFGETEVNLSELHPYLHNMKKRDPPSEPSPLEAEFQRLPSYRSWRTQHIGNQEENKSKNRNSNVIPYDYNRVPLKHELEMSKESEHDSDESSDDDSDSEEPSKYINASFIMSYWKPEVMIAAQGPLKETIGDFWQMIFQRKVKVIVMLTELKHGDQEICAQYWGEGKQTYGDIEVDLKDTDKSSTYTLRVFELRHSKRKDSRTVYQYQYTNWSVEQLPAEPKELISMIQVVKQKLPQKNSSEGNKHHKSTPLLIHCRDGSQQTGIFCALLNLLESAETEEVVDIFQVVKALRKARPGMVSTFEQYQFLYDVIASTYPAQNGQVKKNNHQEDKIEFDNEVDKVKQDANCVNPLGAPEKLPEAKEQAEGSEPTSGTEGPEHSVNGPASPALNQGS
Briefly: Inhibition of recombinant CD45 (unknown origin) using pNPP as substrate by spectrophotometric method. An outline of the steps:
(§1)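 Recombinant PTP prepared in-house, assayed with pNPP substrate in 50 mM 3,3-dimethylglutarate buffer pH 7.0 containing 1 mM EDTA and 150 mM NaCl at 25 °C, in 96-well format. p-Nitrophenol product was quantified by absorbance at 405 nm. Non-enzymatic pNPP hydrolysis was corrected using a no-enzyme control.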

Test [3] has as its target T2, Tyrosine-protein phosphatase non-receptor type 1 (Homo sapiens, UniProt P18031).
T2 sequence (P18031 whole entry): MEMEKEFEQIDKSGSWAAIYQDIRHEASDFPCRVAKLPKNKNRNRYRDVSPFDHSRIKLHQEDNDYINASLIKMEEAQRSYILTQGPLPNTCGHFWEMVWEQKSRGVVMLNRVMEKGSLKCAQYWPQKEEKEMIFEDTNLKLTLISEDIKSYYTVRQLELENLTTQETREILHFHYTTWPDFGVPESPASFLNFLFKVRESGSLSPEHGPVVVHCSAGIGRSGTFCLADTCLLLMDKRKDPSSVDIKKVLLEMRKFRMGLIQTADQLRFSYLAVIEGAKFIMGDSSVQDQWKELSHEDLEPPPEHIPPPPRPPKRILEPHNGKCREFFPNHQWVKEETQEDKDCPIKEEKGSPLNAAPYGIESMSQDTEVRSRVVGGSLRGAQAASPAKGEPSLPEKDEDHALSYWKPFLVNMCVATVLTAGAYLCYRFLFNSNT
Kind of test: Inhibition of recombinant PTP1B (unknown origin) using pNPP as substrate by spectrophotometric method. An outline of the steps: as §1

For the compound `Cc1ccc(S(=O)(=O)NNC(=O)COc2ccc3cc(C(O)(C(F)(F)F)C(F)(F)F)c(O)cc3c2)cc1`, in test [1], the Ratio IC50 is more than 7. Further, the figures for the IC50 in test [2] and in test [3] were 16.1 µM and more than 20 µM, respectively.
